Drawing on BindingDB's records for doi:10.1021/np500803e (Chungbuk National University, 2015), this text covers IC50 for eleven compounds.

As usually defined, the IC50 is the concentration that gives 50% inhibition.

Some results are limits rather than exact numbers.

The test concerns the target Signal transducer and activator of transcription 3 (Homo sapiens, UniProt P40763). Briefly: Inhibition of IL6-induced STAT3 activation in human Hep3B cells after 12 hrs by luciferase assay. The essentials:
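Hep3B cells stably carrying a pSTAT3-luciferase reporter, 2 × 10^4 cells/well, grown 24 h, then switched to serum-free medium. Stimulated with IL-6 (10 ng/mL) with or without sample for 12 h. Luciferase activity then read. IC50 taken as the mean of triplicate experiments. Stattic and genistein used as positive controls.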

Signal transducer and activator of transcription 3, sequence (P40763 whole entry): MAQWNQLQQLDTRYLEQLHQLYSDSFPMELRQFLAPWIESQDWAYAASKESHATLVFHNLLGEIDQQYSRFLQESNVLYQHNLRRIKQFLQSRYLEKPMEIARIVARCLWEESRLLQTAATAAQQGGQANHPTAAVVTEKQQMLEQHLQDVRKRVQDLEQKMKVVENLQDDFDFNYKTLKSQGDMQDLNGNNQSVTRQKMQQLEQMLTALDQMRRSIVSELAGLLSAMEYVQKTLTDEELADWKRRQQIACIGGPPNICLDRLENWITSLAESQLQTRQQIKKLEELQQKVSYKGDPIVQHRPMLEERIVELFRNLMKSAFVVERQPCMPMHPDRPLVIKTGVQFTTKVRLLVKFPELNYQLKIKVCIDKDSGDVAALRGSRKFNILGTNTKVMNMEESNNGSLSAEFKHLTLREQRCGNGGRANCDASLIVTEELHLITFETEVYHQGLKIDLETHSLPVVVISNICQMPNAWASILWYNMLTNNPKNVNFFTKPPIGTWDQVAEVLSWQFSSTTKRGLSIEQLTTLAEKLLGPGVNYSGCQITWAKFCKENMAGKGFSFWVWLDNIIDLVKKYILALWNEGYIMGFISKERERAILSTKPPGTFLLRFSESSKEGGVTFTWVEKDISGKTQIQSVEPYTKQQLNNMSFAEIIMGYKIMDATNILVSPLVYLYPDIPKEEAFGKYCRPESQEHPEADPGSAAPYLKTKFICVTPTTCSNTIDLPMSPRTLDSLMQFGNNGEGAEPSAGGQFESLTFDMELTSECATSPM

On to `C[C@@H]1O[C@@H](OC[C@H]2O[C@@H](O[C@@](C)(C/C=C/C(C)(C)O)[C@H]3CC[C@]4(C)[C@@H]3[C@H](O)C[C@@H]3[C@@]5(C)C[C@@H](O)[C@H](O[C@@H]6O[C@H](CO)[C@@H](O)[C@H](O)[C@H]6O)C(C)(C)[C@@H]5CC[C@]34C)[C@H](O)[C@@H](O)[C@@H]2O)[C@H](O)[C@H](O)[C@H]1O`, for which the concentration for half-maximal inhibition (IC50) is 17.1 µM.

In turn, `C=C(C)C(=O)CC[C@](C)(O[C@@H]1O[C@H](CO[C@@H]2O[C@@H](C)[C@H](O)[C@@H](O)[C@H]2O)[C@@H](O)[C@H](O)[C@H]1O)[C@H]1CC[C@]2(C)[C@@H]1[C@H](O)C[C@@H]1[C@@]3(C)C[C@@H](O)[C@H](O)C(C)(C)[C@@H]3CC[C@]12C` had an IC50 of 0.59 µM.

In the case of `C=C(C)C(=O)CC[C@](C)(O[C@@H]1O[C@H](CO[C@@H]2O[C@@H](C)[C@H](O)[C@@H](O)[C@H]2O)[C@@H](O)[C@H](O)[C@H]1O)[C@H]1CC[C@]2(C)[C@@H]1[C@H](O)C[C@@H]1[C@@]3(C)C[C@@H](O)[C@H](O[C@@H]4O[C@H](CO)[C@@H](O)[C@H](O)[C@H]4O[C@@H]4O[C@H](CO)[C@@H](O)[C@H](O)[C@H]4O)C(C)(C)[C@@H]3CC[C@]12C`, it took 19.2 µM to reach half-maximal inhibition (IC50).

`C=C(C)C(=O)CC[C@](C)(O[C@@H]1O[C@H](CO[C@@H]2O[C@H](CO)[C@@H](O)[C@H](O)[C@H]2O)[C@@H](O)[C@H](O)[C@H]1O)[C@H]1CC[C@]2(C)[C@@H]1[C@H](O)C[C@@H]1[C@@]3(C)C[C@@H](O)[C@H](O)C(C)(C)[C@@H]3CC[C@]12C`: 0.27 µM corresponded to half-maximal inhibition (IC50).

As to `CC(C)/C=C/C[C@](C)(O[C@@H]1O[C@H](CO[C@@H]2O[C@@H](C)[C@H](O)[C@@H](O)[C@H]2O)[C@@H](O)[C@H](O)[C@H]1O)[C@H]1CC[C@]2(C)[C@@H]1[C@H](O)C[C@@H]1[C@@]3(C)C[C@@H](O)[C@H](O[C@@H]4O[C@H](CO)[C@@H](O)[C@H](O)[C@H]4O[C@@H]4O[C@H](CO)[C@@H](O)[C@H](O)[C@H]4O)C(C)(C)[C@@H]3CC[C@]12C`, the 50% inhibitory concentration (IC50) was above 30 µM.

`CC(C)(/C=C/C[C@](C)(O[C@@H]1O[C@H](CO)[C@@H](O)[C@H](O)[C@H]1O)[C@H]1CC[C@]2(C)[C@@H]1[C@H](O)C[C@@H]1[C@@]3(C)C[C@@H](O)[C@H](O[C@@H]4O[C@H](CO)[C@@H](O)[C@H](O)[C@H]4O[C@@H]4O[C@H](CO)[C@@H](O)[C@H](O)[C@H]4O)C(C)(C)[C@@H]3CC[C@]12C)OO` showed a 50% inhibitory concentration (IC50) above 30 µM.

On to `CC(C)/C=C/C[C@](C)(O[C@@H]1O[C@H](CO[C@@H]2O[C@@H](C)[C@H](O)[C@@H](O)[C@H]2O)[C@@H](O)[C@H](O)[C@H]1O)[C@H]1CC[C@]2(C)[C@@H]1[C@H](O)C[C@@H]1[C@@]3(C)CC[C@H](O[C@@H]4O[C@H](CO)[C@@H](O)[C@H](O)[C@H]4O[C@@H]4O[C@H](CO)[C@@H](O)[C@H](O)[C@H]4O)C(C)(C)[C@@H]3CC[C@]12C`, for which the IC50 amounted to 4 µM.

In turn, `C[C@@H]1O[C@@H](OC[C@H]2O[C@@H](O[C@@](C)(C/C=C/C(C)(C)OO)[C@H]3CC[C@]4(C)[C@@H]3[C@H](O)C[C@@H]3[C@@]5(C)C[C@@H](O)[C@H](O[C@@H]6O[C@H](CO)[C@@H](O)[C@H](O)[C@H]6O[C@@H]6O[C@H](CO)[C@@H](O)[C@H](O)[C@H]6O)C(C)(C)[C@@H]5CC[C@]34C)[C@H](O)[C@@H](O)[C@@H]2O)[C@H](O)[C@H](O)[C@H]1O` returned an IC50 above 30 µM.

Consider `CC(C)/C=C/C[C@](C)(O[C@@H]1O[C@H](CO[C@@H]2O[C@@H](C)[C@H](O)[C@@H](O)[C@H]2O)[C@@H](O)[C@H](O)[C@H]1O)[C@H]1CC[C@]2(C)[C@@H]1[C@H](O)C[C@@H]1[C@@]3(C)C[C@@H](O)[C@H](O)C(C)(C)[C@@H]3CC[C@]12C`, for which 0.5 µM corresponded to half-maximal inhibition (IC50).

Turning to `CC(C)(/C=C/C[C@](C)(O[C@@H]1O[C@H](CO[C@@H]2O[C@H](CO)[C@@H](O)[C@H](O)[C@H]2O)[C@@H](O)[C@H](O)[C@H]1O)[C@H]1CC[C@]2(C)[C@@H]1[C@H](O)C[C@@H]1[C@@]3(C)C[C@@H](O)[C@H](O)C(C)(C)[C@@H]3CC[C@]12C)OO`, the IC50 is above 30 µM.

Compound `CC(C)/C=C/C[C@](C)(O[C@@H]1O[C@H](CO[C@@H]2O[C@@H](C)[C@H](O)[C@@H](O)[C@H]2O)[C@@H](O)[C@H](O)[C@H]1O)[C@H]1CC[C@]2(C)[C@@H]1[C@H](O)C[C@@H]1[C@@]3(C)C[C@@H](O)[C@H](O[C@@H]4O[C@H](CO)[C@@H](O)[C@H](O)[C@H]4O)C(C)(C)[C@@H]3CC[C@]12C` yielded a half-inhibitory concentration (IC50) of 17.6 µM.
